According to ChEMBL document CHEMBL4196114 (ACS Med Chem Lett, 2018):

Experiments:
Leishmania infantum [1] = assay: Antileishmanial activity against Leishmania infantum MHOM/TN/80/IPT1 promastigotes after 72 hrs by MTT assay; format: functional, organism-based; details: MHOM/TN/80/IPT1, 72 h
Procedure, shortened: (§1)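 Promastigotes grown in Schneider's medium with 10% FCS at 22 °C. Assay in RPMI with 10% FCS, 20 mM Hepes and 2 mM glutamine, 5×10⁶ parasites/mL, seven serial dilutions from DMSO stocks, 72 h at 22 °C. MTT added for 3 h, pellet lysed in SDS/DMF, A550 read against 650 nm reference. IC50 given as mean of separate duplicate experiments; amphotericin B as reference.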

Leishmania tropica = assay: Antileishmanial activity against Leishmania tropica MHOM/IT/2012/ISS3130 promastigotes after 72 hrs by MTT assay; format: functional, organism-based; details: MHOM/IT/2012/ISS3130, 72 h; procedure, shortened: as §1
THP-1 = assay: Cytotoxicity against PMA-differentiated human THP1 cells after 72 hrs by MTT assay; format: cell-based; details: THP-1, 72 h
Procedure, shortened: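 THP-1 cells at 5×10⁵ cells/mL, differentiated with 0.1 μM PMA for 48 h, then exposed to serial dilutions for 72 h. Viability read by MTT; IC50 for growth inhibition. Duplicate experiments, mean reported.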

[2] = Selectivity index, ratio of IC50 for PMA-differentiated human THP1 cells to IC50 for Leishmania infantum MHOM/TN/80/IPT1 promastigotes; format: toxicity; details: read-out: Ratio IC50
[3] = Selectivity index, ratio of IC50 for PMA-differentiated human THP1 cells to IC50 for Leishmania tropica MHOM/IT/2012/ISS3130 promastigotes; format: toxicity; details: read-out: Ratio IC50
Leishmania infantum [4] = assay: Antileishmanial activity against amastigote stage of Leishmania infantum infected in PMA-differentiated human THP1 cells assessed as inhibition of parasite growth at 0.5 uM after 72 hrs by Giemsa staining based light microscopy relative to control; format: functional; details: THP-1, 72 h
Procedure, shortened: (§2)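 THP-1 cells at 5×10⁵ cells/mL differentiated with 0.1 μM PMA for 48 h, then infected with metacyclic L. infantum promastigotes (1:10 macrophage:parasite) for 24 h. Washed monolayers exposed to compound for 72 h, methanol-fixed and Giemsa-stained. Percent infected macrophages versus untreated scored by light microscopy, and IC50 derived. Single-concentration values are means of two or three experiments, IC50 of two.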

Leishmania infantum [5] = assay: Antileishmanial activity against amastigote stage of Leishmania infantum infected in PMA-differentiated human THP1 cells assessed as inhibition of parasite growth after 72 hrs by Giemsa staining based light microscopy; format: functional, organism-based; details: THP-1, 72 h; procedure, shortened: as §2
[6] = Selectivity index, ratio of IC50 for PMA-differentiated human THP1 cells to IC50 for amastigote stage of Leishmania infantum infected in PMA-differentiated human THP1 cells; format: toxicity; details: read-out: Ratio IC50
Mus musculus [7] = assay: Toxicity in C57Bl/6 mouse assessed as survival at 300 mg/kg, po administered as single dose measured twice daily up to 30 days; format: organism-based; details: in vivo, 720 h
Procedure, shortened: (§3)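 Healthy female C57Bl/6 mice, groups of four or five, received one oral dose. Compound was first dissolved in DMSO, then suspended in 0.5% hydroxyethylcellulose-0.1% Tween 80. Behaviour and appearance were checked twice daily for 30 days. A dose counted as tolerated if all mice survived 30 days with normal appearance and behaviour.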

Mus musculus [8] = assay: Toxicity in C57Bl/6 mouse assessed as effect on normal appearance at 300 mg/kg, po administered as single dose measured twice daily up to 30 days; format: organism-based; details: in vivo, 720 h; procedure, shortened: as §3
Mus musculus [9] = assay: Toxicity in C57Bl/6 mouse assessed as effect on normal behavior at 300 mg/kg, po administered as single dose measured twice daily up to 30 days; format: organism-based; details: in vivo, 720 h; procedure, shortened: as §3
Leishmania infantum [10] = assay: Antileishmanial activity against Leishmania infantum MHOM/TN/1980/IPT-1 amastigotes infected in Balb/c mouse assessed as reduction in liver parasite load at 100 mg/kg, po administered for 4 days measured post last dose relative to control; format: functional; set-up: scale not given: the % may be the effect or the level left
Procedure, shortened: (§4)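 Balb/c mice (18-20 g) inoculated via tail vein with 2×10⁶ semi-purified L. infantum IPT-1 amastigotes. Dosing p.o. (0.1% Tween/0.5% HEC in water, or water) or s.c. (sunflower oil, or water) for 4 or 5 consecutive days from day 9 post-infection.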

Leishmania infantum [11] = assay: Antileishmanial activity against Leishmania infantum MHOM/TN/1980/IPT-1 amastigotes infected in Balb/c mouse assessed as reduction in liver parasite load at 60 mg/kg, po administered for 4 days measured post last dose relative to control; format: functional; set-up: scale not given: the % may be the effect or the level left
Procedure, shortened: as §4, with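 “post-infection. On day 13 or 14, liver weight × amastigotes per liver cell gives relative load, expressed versus the untreated control group mean.” for “post-infection.”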

Mus musculus [12] = assay: Toxicity in Balb/c mouse infected with Leishmania infantum MHOM/TN/1980/IPT-1 amastigotes assessed as death at 100 mg/kg, administered for 4 days measured on day 10 to 12; format: organism-based; details: in vivo, 96 h
Leishmania infantum [13] = assay: Antileishmanial activity against Leishmania infantum MHOM/TN/1980/IPT-1 amastigotes infected in Balb/c mouse assessed as reduction in liver parasite load at 10 mg/kg, sc administered for 4 days measured post last dose relative to control; format: functional; set-up: scale not given: the % may be the effect or the level left
Procedure, shortened: as §4, with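 “post-infection. On day 13 or 14, liver weight × amastigotes per liver cell gives relative load, expressed versus the untreated control group mean.” for “post-infection.”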

Leishmania infantum [14] = assay: Antileishmanial activity against Leishmania infantum MHOM/TN/1980/IPT-1 amastigotes infected in Balb/c mouse assessed as reduction in liver parasite load at 5 mg/kg, sc administered for 5 days measured post last dose relative to control; format: functional; set-up: scale not given: the % may be the effect or the level left
Procedure, shortened: as §4, with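 “post-infection. On day 13 or 14, liver weight × amastigotes per liver cell gives relative load, expressed versus the untreated control group mean.” for “post-infection.”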

Leishmania infantum [15] = assay: Antileishmanial activity against Leishmania infantum MHOM/TN/1980/IPT-1 amastigotes infected in po dosed Balb/c mouse assessed as reduction in liver parasite load administered for 4 to 5 days measured post last dose; format: functional, organism-based; procedure, shortened: as §4
Leishmania infantum [16] = assay: Antileishmanial activity against Leishmania infantum MHOM/TN/1980/IPT-1 amastigotes infected in sc dosed Balb/c mouse assessed as reduction in liver parasite load administered for 4 to 5 days measured post last dose; format: functional, organism-based; procedure, shortened: as §4
BMDM [17] = assay: Induction of nitric oxide production in IFNgamma-primed mouse BMDM measured after 24 hrs by Griess assay; format: functional, cell-based
BMDM [18] = assay: Induction of reactive oxygen species production in IFNgamma-primed mouse BMDM measured after 24 hrs by H2DCFDA probe based assay; format: functional, cell-based

## Cl.Cl.Cl.Cl.Clc1ccc2c(NCCCN3CCN(CCCNCCC45CC6CC(CC(C6)C4)C5)CC3)ccnc2c1
Leishmania infantum [1]
  IC50: 520 nM
Leishmania tropica
  IC50: 510 nM
THP-1
  IC50: 1000 nM
[2]
  selectivity ratio: 1.9
[3]
  selectivity ratio: 2
Leishmania infantum [4]
  inhibition at 0.5 µM: 72.2%
Leishmania infantum [5]
  IC50: 310 nM
[6]
  selectivity ratio: 3.22
Mus musculus [7]
  Activity: Non-Toxic
Mus musculus [8]
  Activity: Non-Toxic
Mus musculus [9]
  Activity: Non-Toxic
Leishmania infantum [10]
  Activity: 100%
Leishmania infantum [11]
  Activity: 96%
Mus musculus [12]
  Activity: Toxic
Leishmania infantum [13]
  Activity: 81%
Leishmania infantum [14]
  Activity: 57%
Leishmania infantum [15]
  Activity: Dose-dependent effect
Leishmania infantum [16]
  Activity: Dose-dependent effect
BMDM [17]
  Activity: Dose-dependent effect
BMDM [18]
  Activity: Dose-dependent effect
